Screening data (PubChem BioAssay)
The full list was thinned out, with hits kept by preference.
GSK3 alpha inh: inhibitors of human GSK-3 alpha kinase; P49840; ADP-Glo luminescence, 60 min; inhibition, % at 10 µM; 320,000 compounds, 0.1% hits; AID 2650;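 active means more than half of replicates show inhibition above 20%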;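 further: GST-tagged GSK-3 alpha with peptide substrate and 25 µM ATP; 0% = DMSO neutral wells and 100% = GW8510 positive control wells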
Target sequence (P49840 whole entry, looked up): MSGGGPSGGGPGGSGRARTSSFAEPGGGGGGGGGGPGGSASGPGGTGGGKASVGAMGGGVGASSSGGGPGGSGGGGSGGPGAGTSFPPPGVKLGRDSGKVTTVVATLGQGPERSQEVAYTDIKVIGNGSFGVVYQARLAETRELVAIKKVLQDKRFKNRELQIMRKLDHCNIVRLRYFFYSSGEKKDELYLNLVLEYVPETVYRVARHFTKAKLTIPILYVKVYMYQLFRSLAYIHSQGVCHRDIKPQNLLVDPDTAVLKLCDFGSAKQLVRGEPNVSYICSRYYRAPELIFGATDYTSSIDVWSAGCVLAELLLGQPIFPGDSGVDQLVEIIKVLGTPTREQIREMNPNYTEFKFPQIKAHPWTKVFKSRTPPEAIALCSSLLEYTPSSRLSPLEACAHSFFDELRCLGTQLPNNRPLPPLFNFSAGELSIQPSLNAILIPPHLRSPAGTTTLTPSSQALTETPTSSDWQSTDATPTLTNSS
GSK3beta inhib: inhibitors of human GSK3beta kinase | GST-GSK3beta kinase, ADP-Glo luminescence, 60 min; active compounds read low | activity score (negative = inhibition), % at 10 µM | 300,000 compounds, 0.038% hits;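 active means more than half of replicate wells score below -50%, meaning over 50% inhibition versus plate controls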;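 further: 0% = median DMSO wells and -100% = median GW8510 positive control wells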
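Assay system: GST-tagged human GSK3beta kinase, cell-free; Input: 1.6 ng GSK3beta; Medium: Tris/MgCl2 kinase buffer; Timing: 60 min enzyme reaction, room temperature; Signal: ADP-Glo luminescence quantifying ADP generated by kinase; Evaluation: score relative to plate controls; Benchmarks: DMSO neutral wells and GW8510 at 20 µM as positive.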
STK33 kinase inh: human STK33 kinase inhibition; Q9BYT3; purified STK33, MBP phosphorylation, ADP-Glo luminescence; inhibition, % at 10 µM; 320,000 compounds, 0.073% hits; AID 2661;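 active means inhibition at or above 25%, using the most active replicate where run in duplicate; inactive means inhibition below 25%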
DYRK1A inh: blocks rat Dyrk1A kinase activity; Q63470; ADP-Glo luminescence, NFATc1 peptide; inhibition, % at 12.5 µM; 310,000 compounds, 0.43% hits; AID 504441; in the data active means inhibition above about 50%;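 further: plate controls were vehicle with enzyme for no effect and no enzyme for full effect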
Numbers without * were called inactive; x = no result shown.

SMILES	GSK3 alpha inh	GSK3beta inhib	STK33 kinase inh	DYRK1A inh
Cc1ccnc(NC(=O)C(C)n2cc([N+](=O)[O-])cn2)c1 (configuration not stated)	25.4	-74.1*	-2.0	x
Nc1c([N+](=O)[O-])cnnc1-c1ccccc1	x	2.2	x	1.1
OCCN1CCN(c2nc(-c3ccccc3O)nc3ccccc23)CC1	4.8	-2.8	39.9*	19.4
O=C1CCNc2ccc(-c3ccccc3)cc21	10.3	0.7	1.9	22.1
Cc1cccc(/C(N)=N/OC(=O)c2ccc3c(c2)OCO3)c1	34.8	-24.8	31.6*	23.0
Cn1cc(-c2ccno2)c(C(=O)O)n1	0.7	0.6	-0.4	5.7
CCCCCCCCn1ccc(=N)cc1	-6.1	-4.6	1.0	-3.5
Fc1ccc(-c2cnc[nH]2)cc1	6.5	3.1	29.2*	12.3
Cc1ccc(N2C(=O)CS/C2=N\C(=S)Nc2ccccc2)cc1	7.8	7.1	4.5	x
O=S(=O)(Nc1ccc(N2CCCCC2)cc1)c1ccc(F)c(F)c1	-1.6	6.0	-3.5	-7.8
O=C1NC(=S)SC1=Cc1ccc2c(c1)OCO2	x	x	x	48.8
Cc1cccc(CNc2ccc(C(CC(N)=O)NC(=O)c3cccc(Br)c3)cc2[N+](=O)[O-])c1 (configuration not stated)	-2.1	-1.8	0.0	-4.2
CCOc1ccc(NC(=O)CSc2nnnn2-c2ccc(C(N)=O)cc2)cc1	0.2	2.1	-0.7	-3.0
O=c1[nH][nH]c2c(N=Cc3ccccc3O)ccc(F)c12	x	x	x	58.0*
O=C1NC(=S)/C(=C\c2ccc(-c3ccccc3Cl)o2)S1	-4.6	2.9	-1.4	3.0
C#CCOCCOCCOCCNc1nc(N2CCN(C(=O)CCCCCCCCCCNC(=O)[C@H]([C@@H](C)CC)n3cc(CCCCN=C(N)N)nn3)CC2)nc(N2CCN(C(=O)CCCCCCCCCCNC(=O)[C@H](CCCCN)n3cc(C[C@@H](C)CC)nn3)CC2)n1	17.2	x	29.6*	x
COc1ccccc1N1CCN(C(=O)CSc2nc(C)c(Cc3ccccc3)c(=O)[nH]2)CC1	-1.9	1.0	-1.4	-1.8
c1ccc(CCCNCC2COc3ccccc3O2)cc1 (configuration not stated)	x	1.6	-0.6	4.0
COCCCNc1nc(N)c([N+](=O)[O-])c(NCC2CCCO2)n1 (configuration not stated)	81.1*	-0.1	1.2	49.7
COc1ccc(NC(=O)c2ccco2)cc1NC(=O)c1c(F)c(F)c(OC)c(F)c1F	-3.5	4.5	-0.1	4.2
Cc1ccc(C)c(NC(=O)C2CCCN2/C=C/C(=O)C(F)(F)F)c1 (configuration not stated)	-2.9	1.9	-0.8	3.3
CCCn1c(NCc2ccco2)nc2c1c(=O)n(C)c(=O)n2C	0.1	-6.8	-1.6	-2.3
COc1ccc(C(=O)O/N=C(\C)c2ccccc2)cc1	24.9	-27.9	28.8*	37.4
O=C(C1=C(O)C(=O)N(CC2CCCO2)C1c1ccc(Cl)cc1Cl)c1ccco1 (configuration not stated)	0.1	-2.3	0.5	-3.2
Cc1ccc(CNc2nc(N)c([N+](=O)[O-])c(NCCO)n2)cc1	50.7*	-39.2	1.9	x
SMILES	GSK3 alpha inh	GSK3beta inhib	STK33 kinase inh	DYRK1A inh
Cn1c(=O)c2[nH]c(CCCC(=O)O)nc2n(Cc2ccccc2)c1=S	84.4*	-50.9*	0.8	-15.9
c1nc(N2CCCC2)c2[nH]cnc2n1	13.8	-0.9	31.3*	17.6
O=C1NC2c3ccccc3C(=O)N2c2c1cnn2-c1ccccc1 (configuration not stated)	11.6	-0.1	28.0*	18.5
COc1ccc2nc(NC(=O)CSc3n[nH]c(N)n3)sc2c1	57.8*	-38.4	15.0	16.8
O=C1NC(=S)S/C1=C/c1ccc(N2CCOCC2)o1	34.7	-44.0	17.3	15.4
Cc1ccsc1CN(C)C(=O)CN1C(=O)NC2(CCCc3ccccc32)C1=O (configuration not stated)	-0.8	x	1.5	9.5
COc1cccc(C2CC(c3ccc(C)cc3)n3nc(N)nc3N2)c1 (configuration not stated)	-2.2	1.8	-1.0	-2.5
O=C1Nc2cc(C(=O)NCCCN3CCCC3)ccc2S/C1=C/c1ccccc1F	42.0	-66.6*	1.2	-1.3
Fc1ccc(/C=N/Nc2ncnc3nc[nH]c23)cc1F	64.6*	-21.2	7.6	25.4
CC(C)(C)C(=O)NC(=S)Nc1sc2c(c1C(N)=O)CCC2	68.6*	-5.0	1.8	3.9
CC(=O)N(CN1C(=O)c2ccccc2C1=O)c1cccc(C)c1	-0.6	1.0	-0.7	2.9
COC(=O)c1ccc(/C=N/OCC(=O)NCc2ccc(F)cc2)cc1	-2.2	-2.2	0.0	-1.3
O=C1c2ccccc2N2C(=O)c3ccccc3[C@H]2N1c1ccccc1	4.4	-0.5	0.3	1.4
C=CCNc1nc(N)c(C(=O)c2ccc3c(c2)OCO3)s1	79.2*	x	2.4	3.3
O=C(OCC(O)C(O)C(O)C(SCc1ccccc1)SCc1ccccc1)c1ccccc1 (configuration not stated)	x	x	x	2.7
CC(=O)Nc1ccc(S(=O)(=O)NCCC(=O)N2CCC(Cc3ccccc3)CC2)cc1	-1.6	x	-0.2	8.2
C=CCNc1nc(N)c(C(=O)Nc2cc(C)on2)s1	7.4	-2.2	0.7	19.8
COc1cccc(C(=O)NCCCN2CCN(CCCNC(=O)c3cccc(OC)c3)CC2)c1	1.0	-0.7	-0.2	-4.6
CC1CCCC(NC(=O)c2cccc(S(=O)(=O)N3CCCCC3)c2)C1C (configuration not stated)	1.3	-2.5	-1.2	-8.8
CS(=O)(=O)N1CCN(c2ccccc2NC(=O)c2ccc(Br)o2)CC1	52.8*	1.9	23.1	43.4
O=C(c1ccc2[nH]ccc2c1)N1CCCC(Nc2ccccc2)C1 (configuration not stated)	x	2.3	x	-2.0
COCCNCc1nc2sc(C)c(-c3ccccc3)c2c(=O)[nH]1	4.2	-1.2	1.6	0.1
COc1cc(/C=N/n2c(-c3ccccc3)n[nH]c2=S)cc(OC)c1O	-1.1	0.6	0.9	-9.9
CC1CCCCN1CCNC(=O)c1cc2c(=O)n(C)c3ccccc3c2n1C (configuration not stated)	-0.4	-0.3	3.7	50.0*
Nc1nc(-c2cc(O)ccc2[N+](=O)[O-])cc(-c2ccccc2)c1[N+](=O)[O-]	1.6	-2.3	28.1*	23.4
SMILES	GSK3 alpha inh	GSK3beta inhib	STK33 kinase inh	DYRK1A inh
O=C1c2ccccc2C(=O)N1CCCc1c[nH]c2ccc(Cl)cc12	-1.7	-0.6	0.8	1.0
COc1c(-c2ccc(O)c(O)c2)oc2cc(O)cc(O)c2c1=O	90.1*	0.5	17.5	85.2*
Nc1nc(NCc2ccc(Cl)cc2)nc(NCCO)c1[N+](=O)[O-]	12.6	-1.5	-2.4	39.6
CC(=O)C1=C(c2ccc(Br)cc2)C(=O)c2ccccc2C1=O	0.1	-0.1	0.2	76.0*
CCCn1c2ccc(/C(C)=N\O)cc2c2cc(/C(C)=N/O)ccc21	0.9	-1.7	44.4*	3.2
COc1ccc(C(c2c(O)nc[nH]c2=O)c2c(O)nc[nH]c2=O)cc1	-4.6	1.7	-0.3	x
Cc1cc(N2CCN(C)CC2)nc2ccc(NC(=O)c3ccc(Br)o3)cc12	0.1	-4.6	33.5*	9.7
CN(C)Cc1c(O)ccc2c1O/C(=C\C=C\c1ccccc1)C2=O	45.6	-54.0*	8.0	2.8
